Reference: ChEMBL document CHEMBL1121529, “Synthesis of [82Br]bromperidol and preliminary tissue distribution studies in the rat” (J Med Chem, 1980)

Legend:
Design in all cases: dose 0.2 mg/kg, route intravenous
[1] = test system: Rattus norvegicus; assay: Tested for the tissue distribution of Br activity at 30 min in lung following intravenous injection in rat at the dose of 0.2 mg/kg; type: ADME, organism-based; details: in vivo, 0.5 h
In short: (§1)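 Male Sprague-Dawley rats (300-320 g, fed ad libitum) anesthetized with sodium pentobarbital 45 mg/kg, then given an iv bolus into the jugular vein of 19-22 µCi (0.2 mg/kg) [82Br]bromperidol in propylene glycol-ethanol-water (40:20:40), pH 4. Rats serially sacrificed by cardiac puncture. Organs counted 100 s at ~12 000 cpm with decay correction. Values are % dose/g, mean and SD of three.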

[2] = test system: Rattus norvegicus; assay: Tested for the tissue distribution of Br activity at 15 min in brain following intravenous injection in rat at the dose of 0.2 mg/kg; type: ADME, organism-based; details: in vivo, 0.25 h; in short: as §1
[3] = test system: Rattus norvegicus; assay: Tested for the tissue distribution of Br activity at 120 min in lung following intravenous injection in rat at the dose of 0.2 mg/kg; type: ADME, organism-based; details: in vivo, 2 h; in short: as §1
[4] = test system: Rattus norvegicus; assay: Tested for the tissue distribution of Br activity at 15 min in liver following intravenous injection in rat at the dose of 0.2 mg/kg; type: ADME, organism-based; details: in vivo, 0.25 h; in short: as §1
[5] = test system: Rattus norvegicus; assay: Tested for the tissue distribution of Br activity at 60 min in blood following intravenous injection in rat at the dose of 0.2 mg/kg; type: ADME, organism-based; details: in vivo, 1 h; in short: as §1
[6] = test system: Rattus norvegicus; assay: Tested for the tissue distribution of Br activity at 45 min in lung following intravenous injection in rat at the dose of 0.2 mg/kg; type: ADME, organism-based; details: in vivo, 0.75 h; in short: as §1
[7] = test system: Rattus norvegicus; assay: Tested for the tissue distribution of Br activity at 60 min in kidney following intravenous injection in rat at the dose of 0.2 mg/kg; type: ADME, organism-based; details: in vivo, 1 h; in short: as §1
[8] = test system: Rattus norvegicus; assay: Tested for the tissue distribution of Br activity at 120 min in blood following intravenous injection in rat at the dose of 0.2 mg/kg; type: ADME, organism-based; details: in vivo, 2 h; in short: as §1
[9] = test system: Rattus norvegicus; assay: Tested for the tissue distribution of Br activity at 120 min in brain following intravenous injection in rat at the dose of 0.2 mg/kg; type: ADME, organism-based; details: in vivo, 2 h; in short: as §1
[10] = test system: Rattus norvegicus; assay: Tested for the tissue distribution of Br activity at 45 min in blood following intravenous injection in rat at the dose of 0.2 mg/kg; type: ADME, organism-based; details: in vivo, 0.75 h; in short: as §1
[11] = test system: Rattus norvegicus; assay: Tested for the tissue distribution of Br activity at 30 min in kidney following intravenous injection in rat at the dose of 0.2 mg/kg; type: ADME, organism-based; details: in vivo, 0.5 h; in short: as §1
[12] = test system: Rattus norvegicus; assay: Tested for the tissue distribution of Br activity at 15 min in kidney following intravenous injection in rat at the dose of 0.2 mg/kg; type: ADME, organism-based; details: in vivo, 0.25 h; in short: as §1
[13] = test system: Rattus norvegicus; assay: Tested for the tissue distribution of Br activity at 120 min in kidney following intravenous injection in rat at the dose of 0.2 mg/kg; type: ADME, organism-based; details: in vivo, 2 h; in short: as §1
[14] = test system: Rattus norvegicus; assay: Tested for the tissue distribution of Br activity at 60 min in lung following intravenous injection in rat at the dose of 0.2 mg/kg; type: ADME, organism-based; details: in vivo, 1 h; in short: as §1
[15] = test system: Rattus norvegicus; assay: Tested for the tissue distribution of Br activity at 45 min in liver following intravenous injection in rat at the dose of 0.2 mg/kg; type: ADME, organism-based; details: in vivo, 0.75 h; in short: as §1
[16] = test system: Rattus norvegicus; assay: Tested for the tissue distribution of Br activity at 15 min in lungs following intravenous injection in rat at the dose of 0.2 mg/kg; type: ADME, organism-based, Lung; details: in vivo, 0.25 h; in short: as §1
[17] = test system: Rattus norvegicus; assay: Tested for the tissue distribution of Br activity at 45 min in kidney following intravenous injection in rat at the dose of 0.2 mg/kg; type: ADME, organism-based; details: in vivo, 0.75 h; in short: as §1
[18] = test system: Rattus norvegicus; assay: Tested for the tissue distribution of Br activity at 30 min in brain following intravenous injection in rat at the dose of 0.2 mg/kg; type: ADME, organism-based; details: in vivo, 0.5 h; in short: as §1
[19] = test system: Rattus norvegicus; assay: Tested for the tissue distribution of Br activity at 30 min in blood following intravenous injection in rat at the dose of 0.2 mg/kg; type: ADME, organism-based; details: in vivo, 0.5 h; in short: as §1
[20] = test system: Rattus norvegicus; assay: Tested for the tissue distribution of Br activity at 60 min in liver following intravenous injection in rat at the dose of 0.2 mg/kg; type: ADME, organism-based; details: in vivo, 1 h; in short: as §1
[21] = test system: Rattus norvegicus; assay: Tested for the tissue distribution of Br activity at 15 min in blood following intravenous injection in rat at the dose of 0.2 mg/kg; type: ADME, organism-based; details: in vivo, 0.25 h; in short: as §1
[22] = test system: Rattus norvegicus; assay: Tested for the tissue distribution of Br activity at 120 min in liver following intravenous injection in rat at the dose of 0.2 mg/kg; type: ADME, organism-based; details: in vivo, 2 h; in short: as §1
[23] = test system: Rattus norvegicus; assay: Tested for the tissue distribution of Br activity at 30 min in liver following intravenous injection in rat at the dose of 0.2 mg/kg; type: ADME, organism-based; details: in vivo, 0.5 h; in short: as §1
[24] = test system: Rattus norvegicus; assay: Tested for the tissue distribution of Br activity at 60 min in brain following intravenous injection in rat at the dose of 0.2 mg/kg; type: ADME, organism-based; details: in vivo, 1 h; in short: as §1
[25] = test system: Rattus norvegicus; assay: Tested for the tissue distribution of Br activity at 45 min in brain following intravenous injection in rat at the dose of 0.2 mg/kg; type: ADME, organism-based; details: in vivo, 0.75 h; in short: as §1

## O=C(CCCN1CCC(O)(c2ccc(Br)cc2)CC1)c1ccc(F)cc1 [BROMPERIDOL]
[1]
  Dose/g: 3.17%
[2]
  Dose/g: 0.58%
[3]
  Dose/g: 1.23%
[4]
  Dose/g: 1.53%
[5]
  Dose/g: 0.14%
[6]
  Dose/g: 2.75%
[7]
  Dose/g: 0.93%
[8]
  Dose/g: 0.12%
[9]
  Dose/g: 0.2%
[10]
  Dose/g: 0.14%
[11]
  Dose/g: 1.2%
[12]
  Dose/g: 1.63%
[13]
  Dose/g: 0.61%
[14]
  Dose/g: 2.25%
[15]
  Dose/g: 1.7%
[16]
  Dose/g: 5.07%
[17]
  Dose/g: 1.03%
[18]
  Dose/g: 0.41%
[19]
  Dose/g: 0.14%
[20]
  Dose/g: 1.58%
[21]
  Dose/g: 0.15%
[22]
  Dose/g: 1.44%
[23]
  Dose/g: 1.66%
[24]
  Dose/g: 0.32%
[25]
  Dose/g: 0.41%
